Common to all, as to assay type: functional
Settings in all cases: read-out: ED50 (the source's name)

One assay deals with HCT-15. Description: Cytotoxicity against human HCT15 cells. The method, boiled down: (§1)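 Human tumour cell lines of stated origin: SK-MEL-2 from skin cancer, XF498 from CNS cancer, HCT 15 from colon cancer.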
In another assay the test system is XF498. Briefly: Cytotoxicity against human XF498 cells. In short, it runs like this:
as §1

Another assay has as its system SK-OV-3. Description: Cytotoxicity against human SK-OV-3 cells.
Another assay relates to A549. Description: Cytotoxicity against human A549 cells.
In a further assay the test system is SK-MEL-2. Description: Cytotoxicity against human SK-MEL-2 cells. In short, it runs like this:
as §1

Values after ≈ are worked out from the molar mass of the structure shown.

On to `COc1cccc2c1C(=O)c1c(O)c3c(c(O)c1C2=O)C[C@@](O)(C(=O)CO)C[C@@H]3O[C@H]1C[C@H](N)[C@H](O)[C@H](C)O1` [DOXORUBICIN], for which the EC50 in the assay on HCT-15 is 0.06 µg/mL (≈ 0.11 µM); with XF498, 0.06 µg/mL (≈ 0.11 µM); in the assay with SK-OV-3, 0.13 µg/mL (≈ 0.239 µM); in the assay on A549 it was 0.04 µg/mL (≈ 0.0736 µM); with SK-MEL-2, 0.04 µg/mL (≈ 0.0736 µM).

(Values after ChEMBL document CHEMBL1157310, “Cytotoxic oxylipins from a marine sponge Topsentia sp” (2006).)
